The record followed here is ChEMBL document CHEMBL5150073, “Photocaged DNA-Binding Photosensitizer Enables Photocontrol of Nuclear Entry for Dual-Targeted Photodynamic Therapy” (J Med Chem, 2022).

One test relates to A549. Description: Selectivity index, ratio of CC50 for photocytotoxicity against human […] cells irradiated with 480 nm 2.3 J/cm^2 light to CC50 for photocytotoxicity against human A549 cells irradiated with 480 nm 2.3 J/cm^2 light and 8 J/cm^2 UV irradiation. The class given is functional. The procedure, abridged: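 Cells (MCF7, A549, HeLa) incubated 1 h with compound (BB probes 0–32 μM, Br-DAPI 0–64 μM) and washed once. Light arms: 480 nm (15 min, 2.3 J cm⁻²) with or without UV (5 min, 8.0 J cm⁻²), or UV only; dark controls unilluminated. Cells kept overnight in growth medium, then MTT read 24 h post-treatment. CC50 taken relative to untreated cells. n = 3.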

Test [1] relates to DNA. Description: Induction of DNA (unknown origin) damage in PBS at pH 7.4 assessed as double strand breaks by measuring elimination of intact DNA at 10 uM irradiated with 480 nm 2.3 J/cm^2 light for 15 mins with 8 J/cm^2 UV irradiation for 5 mins by ethidium bromide staining based agarose gel electrophoresis. The class given is nucleic-acid assay. The settings on record: time 20.0 min. The procedure, abridged: (§1)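 Plasmid dsDNA (70 ng pCMV-PARP1-3xFlag-WT, 7146 bp) in PBS pH 7.4 with compound at 10 μM. Illumination: 480 nm for 15 min (2.3 J cm⁻²), then UV 365 nm lamp for 5 min (8.0 J cm⁻²). Samples denatured, run on 1% agarose gel with ethidium bromide. n = 2.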

For test [2], the system named is DNA. The test can be described thus: Induction of DNA (unknown origin) damage in PBS at pH 7.4 assessed as double strand breaks by measuring production of small DNA fragments at 10 uM irradiated with 480 nm 2.3 J/cm^2 light for 15 mins with 8 J/cm^2 UV irradiation for 5 mins by ethidium bromide staining based agarose gel electrophoresis. The class given is nucleic-acid assay. The settings on record: time 20.0 min. The method in brief:
as §1

Activity calls are given as the source filed them. No cut-off for these calls is given here.

With `CC1=CC(C)=[N+]2C1=C(COC(=O)/N=C(\N)c1ccc3c(Br)c(-c4ccc(C(=N)N)cc4)[nH]c3c1)c1c(C)cc(C)n1[B-]2(C)C`, in the test with A549, the Ratio stood at 17. For the same molecule, the result in the test on DNA [1] and in the test with DNA [2] was Active.
